Source: ChEMBL document CHEMBL2021854, “2-Aminopyrimidine based 4-aminoquinoline anti-plasmodial agents. Synthesis, biological activity, structure-activity relationship and mode of action studies” (Eur J Med Chem, 2012)

Columns and labels:
Felid alphaherpesvirus 1 = experiment: Antiviral activity against Feline herpesvirus infected in cat CRFK cells assessed as inhibition of virus-induced cytopathic effect after 4 days by colorimetric formazan-based MTS assay; type: functional, organism-based; settings: Felid alphaherpesvirus 1, CRFK, 96 h
Plasmodium falciparum [1] = experiment: Ratio of chloroquine IC50 to compound IC50 for chloroquine-sensitive Plasmodium falciparum 3D7; type: functional
Plasmodium falciparum [2] = experiment: Antiplasmodial activity chloroquine-resistant Plasmodium falciparum K1 infected in human A+ erythrocytes assessed as inhibition of [3H]-hypoxanthine incorporation after 24 hrs by scintillation counting; type: functional, organism-based
[3] = test system: Mammalian orthoreovirus 1; experiment: Antiviral activity against Reovirus-1 infected in african green monkey Vero cells assessed as inhibition of virus-induced cytopathogenicity after 4 days; type: functional, organism-based; settings: Mammalian orthoreovirus 1, Vero, 96 h
Method in brief: (§1)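 Confluent HEL, Vero or HeLa monolayers were inoculated with 100 CCID50 of virus in the presence of varying concentrations of compound. Cytopathicity was scored when it reached completion in untreated, virus-infected control cultures.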

Influenza A virus = experiment: Antiviral activity against Influenza A virus H3N2 infected in MDCK cells assessed as reduction visual scoring of virus-induced cytopathogenicity after 4 days; type: functional, organism-based; settings: 96 h
Method in brief: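 MDCK monolayers infected with 100 CCID50 of influenza A (H1N1 or H3N2) or influenza B, with varying compound concentrations. Cytopathicity read when untreated infected controls reached complete CPE.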

Nucleic Acid [4] = experiment: Binding affinity to Escherichia coli pUC18 DNA by spectrofluorometric analysis; type: nucleic-acid assay
Method in brief: (§2)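 Steady-state fluorescence titration at ambient temperature: compound held at 30 μM while DNA was varied (0.3–70 μM), working solutions diluted in methanol. Excitation 320 nm, emission 380 nm, slit 5 nm. Log K was calculated from quenching of the 380 nm emission.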

[5] = Cytotoxicity against human HeLa cells assessed as minimum compound concentration required to causes microscopically detectable alteration of normal cell morphology; type: cell-based
Method in brief: (§3)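 Confluent, non-proliferating cell cultures were exposed to the compounds. The endpoint was the minimum concentration producing a microscopically detectable alteration of normal cell morphology.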

[6] = Cytotoxicity against MDCK cells assessed as minimum compound concentration required to causes microscopically detectable alteration of normal cell morphology; type: cell-based, Canis lupus familiaris; settings: dog; method in brief: as §3
[7] = Inhibition of beta-hematin formation assessed as Ferriprotoporphyrin IX biomineralisation after 24 hrs; type: functional
Method in brief: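 Hemin (0.5 mg/ml in DMSO) was mixed with 0.5 M sodium acetate pH 4.4 and compound, then incubated for 24 h at 37 °C. The pellet was washed with DMSO to remove unreacted hemin and dissolved in 0.1 N NaOH, with A405 read. Percent inhibition was taken versus solvent control, and IC50 by curve fitting.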

Nucleic Acid [8] = experiment: Binding affinity to calf thymus DNA after 5 mins by spectrofluorometric analysis; type: nucleic-acid assay; settings: Bos taurus; method in brief: as §2
Nucleic Acid [9] = experiment: Binding affinity to calf thymus DNA assessed as melting temperature; type: nucleic-acid assay; settings: Bos taurus
Method in brief: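 CT DNA (151 μM NP) was heated with or without compound at a 5:1 DNA:drug ratio in 40% DMSO/TE buffer pH 7.4 with 0.5 mM NaCl. Absorbance at 260 nm was followed with a 0.5 °C/min ramp to obtain Tm.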

[10] = Cytotoxicity against cat CRFK cells assessed as cell viability by colorimetric formazan-based MTS assay; set-up: species or system Felis catus; settings: crfk
Plasmodium falciparum [11] = experiment: Ratio of chloroquine IC50 to compound IC50 for chloroquine-sensitive Plasmodium falciparum K1; type: functional
Coxsackievirus B4 = experiment: Antiviral activity against Coxsackie virus B4 infected in human HeLa cells assessed as inhibition of virus-induced cytopathogenicity after 4 days; type: functional, organism-based; settings: Enterovirus B, 96 h; method in brief: as §1
[12] = Cytotoxicity against african green monkey Vero cells assessed as minimum compound concentration required to causes microscopically detectable alteration of normal cell morphology; type: cell-based; settings: chlorocebus sabaeus; method in brief: as §3
Human betaherpesvirus 5 = experiment: Antiviral activity against Cytomegalovirus AD-169 infected in HEL cells assessed as inhibition of virus plaque formation after 4 days; type: functional, organism-based; settings: Human betaherpesvirus 5, AD169, HEL, 96 h
[13] = Cytotoxicity against human HEL cells assessed as minimum compound concentration required to causes microscopically detectable alteration of normal cell morphology; type: cell-based; method in brief: as §3
HeLa = experiment: Cytotoxicity against human HeLa cells assessed as cell viability by colorimetric formazan-based MTS assay

SMILES	EC50 (Felid alphaherpesvirus 1)	Ratio IC50 (Plasmodium falciparum [1])	IC50 (Plasmodium falciparum [2])	EC50 [3]	EC50 (Influenza A virus)	log Ks (Nucleic Acid [4])	MCC [5]	MCC [6]	IC50 [7]	inhibition [7]	log Ks (Nucleic Acid [8])	Tm (Nucleic Acid [9])	CC50 [10]	Ratio IC50 (Plasmodium falciparum [11])	EC50 (Coxsackievirus B4)	MCC [12]	EC50 (Human betaherpesvirus 5)	MCC [13]	CC50 (HeLa)
Cc1nc(NCCCCNc2ccnc3cc(Cl)ccc23)nc(-c2ccccc2[N+](=O)[O-])c1C(=O)OC(C)C	> 20 µM	56	0.0036 µM	> 20 µM	> 0.8 µM	5.27	100 µM	4000 nM	2 µM	Dose-dependent effect	3.39	62.5 °C	27.2 µM	56	> 20 µM	100 µM	> 4 µM	20 µM	4.4 µM
CCOC(=O)c1c(C)nc(NCCCCNc2ccnc3cc(Cl)ccc23)nc1-c1ccccc1	> 4 µM	–	0.0261 µM	> 100 µM	> 0.16 µM	–	> 100 µM	800 nM	–	–	4.67	63 °C	13.9 µM	–	> 100 µM	> 100 µM	2 µM	> 20 µM	1.84 µM
